Data on 63 compounds can be found in PubChem BioAssay AID504383 (The Scripps Research Institute Molecular Screening Center, 2011).

Molecules are shown by their SMILES. Among all 2,500 compounds or so, about 1,200 (48%) were called active. So high a share suggests a set chosen from earlier hits. The list shows a part of the results. Unmarked numbers belong to inactive results.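 The calls were made as follows: active = mean activation above the low control average plus 3 SD, as set in the primary screen (cut at about 12% in these data); inactive = the rest.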

In this assay the target is Troponin I, cardiac muscle (Homo sapiens) + Troponin T, cardiac muscle (Homo sapiens) + Troponin C, slow skeletal and cardiac muscles (Homo sapiens) (UniProt P19429+P45379+P63316). In words: calcium sensitizers of cardiac thin filaments – biochemical, IANBD-TnC fluorescence, triplicate, confirmation (AID 504383).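 Also: 0% = DMSO at 0.472 mM calcium and 100% = DMSO at 2.9 mM calcium.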 The settings on record: IANBD-labeled cardiac RTF, Ca2+ sensitivity fluorescence; at 7.2 µM; hits give high values; scaled from EC20 to saturating calcium; tested at EC20 calcium, 0.472 mM. Summed up: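 Material: labelled regulated thin filaments; Reagent: 0.472 mM calcium; Incubation: 15 min compound incubation with filaments at 25 °C; Detection: filament fluorescence intensity; Evaluation: fluorescence increase normalised to calcium controls; Benchmarks: low control EC20 calcium, high control EC100 calcium.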
Consider `CCOC(=O)CSc1nc2c(c(=O)n(C)c(=O)n2C)n1Cc1ccccc1F`, for which the activation is 1280% (active).

Regarding `O=C(/C=C/c1nc2ccccc2s1)N1CCCCCC1`, the activation was 35% (active). As for `CN(C)c1ccc(/C=C/c2nc3ccccc3c(=O)[nH]2)cc1`, the figure is 9.5%. As for `CC(OC(=O)/C(C#N)=C/c1ccc(N(C)C)cc1)C(=O)N(C)Cc1ccccc1` (stereo not drawn), the figure is 18.4% (active); as for `CCC1OC23CCCCC2C(C#N)(C(=N)O3)C1(C#N)C#N` (stereo not drawn), 10.4%; as for `N#CC12COC3(CCCCC3C1(C#N)C#N)OC2=N` (stereo not drawn), 2.01%. As for `CCCOc1ccc(C2C(C(=O)c3ccc(C)o3)=C(O)C(=O)N2CCCn2ccnc2)cc1` (stereo not drawn), the activation is 64.1% (active). As for `C[C@@H](NC(=O)c1ncn(C)c1C(=O)N[C@H](C)c1ccccc1)c1ccccc1`, the figure is 2.64%; as for `COCCOC(=O)/C(=C/c1ccc(OC(=O)c2ccccc2)cc1)C(C)=O`, 8.35%. `O=c1[nH]c2ccccc2nc1/C=C/c1ccccc1`: the activation is 351% (active). Consider `Cc1ccc(-c2nc(C)sc2CC(=O)O)cc1`, for which the activation is 28.5% (active). With `CCN(CC)S(=O)(=O)c1ccc2[nH]cc(C(=O)NCCN3CCCCCC3)c(=O)c2c1`, the activation was 34.4% (active).

Turning to `O=C(CC1C(=O)N(c2ccc(Cl)cc2)C(=S)N1CCc1ccncc1)Nc1ccc(F)cc1` (stereo not drawn), the activation is 3.64%. The same measure for `Cc1ccsc1C1C=C(c2cccc(Br)c2)Nc2ncnn21` (stereo not drawn): 1.58%.

`CCn1cc(Cl)c(C(=O)NNC(=O)CCn2cc([N+](=O)[O-])cn2)n1`: the activation was 23.9% (active). For `CCOCCc1nnc(NC(=O)COC)s1`, the activation is 3.67%. As for `Cc1cc(=O)oc2c3c(cc(OCC(=O)NCc4ccccn4)c12)OC(C)(C)CC3`, the figure is 2.15%; as for `N#C/C(=C\c1coc2ccc(O)cc2c1=O)C(=O)Nc1nc2ccccc2s1`, 12.6% (active). Regarding `COC(=O)CN1C(=S)N(c2ccc(OC)cc2)C(=O)/C1=C/c1ccc(N2CCOCC2)cc1`, the activation was 11.4%.

On to `Cc1cc2oc3ccc(NCCCn4ccnc4)cc3c(=O)c2cc1C`, for which the activation was 1.5%. With `COc1ccc(C2=NS(=O)(=O)N(C)C(C(=O)NC3CCCC3)=C2)cc1`, the activation is -1.79%. `CC[n+]1c(/C=C/C=C/N(C(C)=O)c2ccccc2)sc2ccccc21`: the activation is 135% (active).

In the case of `CCN(CC(=O)N1CCCC1)S(=O)(=O)c1ccc(OC)cc1`, the activation was 262% (active). In the case of `N#C/C(=C/c1ccc(N2CCOCC2)o1)C(=O)N1CCOCC1`, the activation is 10.1%. As for `COc1ccc(Nc2cc(C)nc3ccc(OC)cc23)cc1`, the activation is 4.34%.

With `CC1=NN(c2ccc(C)c(C)c2)C(=O)/C1=C/c1ccc2c(c1)n(C)c(=O)n2C`, the activation was 57.9% (active). For `O=C(CS(=O)(=O)c1cn(Cc2ccc(F)cc2)c2ccccc12)N1CCOCC1`, the activation was 1.62%. In the case of `Cc1cc(C)c2c(SC(C)C)nc(N)nc2n1`, the activation is 18.3% (active).

As to `CCOc1nnc(C)c2c(C)n(-c3cccc(Cl)c3)nc12`, the activation was 5.31%. Take `COc1ccc(C)cc1NC(=O)C12CCC(C)(C(=O)O1)C2(C)C` (stereo not drawn): the activation was 26.8% (active). Take `CCN1/C(=C/C=C/c2oc3ccc(-c4ccccc4)cc3[n+]2CC)Oc2ccc(-c3ccccc3)cc21`: the activation is 6.07%. Turning to `CCOC(=O)/C(C#N)=C/c1ccc(N2CCN(Cc3ccccc3)CC2)cc1`, the activation is 285% (active). In the case of `COc1ccc(CN2CCC(C(=O)N3CCN(c4ccccc4F)CC3)CC2)cc1OC`, the activation was 8.86%.

With `O=C(Cc1ccccc1)Nn1c(O)c(/C=C2\C=Nc3ccccc32)sc1=S`, the activation was 87.3% (active). The same measure for `CCN(CC)c1ccc2cc(-c3nnc(-c4ccncc4)o3)c(=O)oc2c1`: 18.1% (active); for `Nc1ccc(-c2c3ccc(=O)cc-3oc3cc(O)ccc23)cc1C(=O)O`: 4.67%; for `CCOC(=O)C1C(=O)C=C(/C=C/c2ccc(N(C)C)cc2)CC1c1ccccc1` (stereo not drawn): 5.48%. Regarding `Cc1c2ccccc2nc2c(F)c(N(C)C)c(F)c(F)c12`, the activation was 19.2% (active). For `CCOC(=O)/C(=C\C=C1/Sc2cc(OCC)c(OCC)cc2N1CC)C(C)=O`, the activation is 8.28%. On to `COc1ccc(N2CC(C(=O)Nc3nc(-c4ccccc4)c(C(C)=O)s3)CC2=O)c(OC)c1` (stereo not drawn), for which the activation was 12.4% (active).

`Cc1nc2ccc(Cl)cc2nc(C)/c1=N\O`: the activation is 6.95%. The same measure for `COc1cc(/C=C(\C#N)c2nc3ccccc3[nH]2)ccc1O`: 6.21%; for `CCN1C(=O)/C(=C\C=C2/C=CC=CN2CC)SC1=S`: 431% (active). The same measure for `CCOC(=O)N1CCC(Nc2cccc(SC)c2)CC1`: 246% (active); for `Cn1c(CN2CCCC2)nc2cc(NC(=O)COc3ccc([N+](=O)[O-])cc3)ccc21`: 8.98%; for `COc1cc([N+](=O)[O-])ccc1NC(=O)COC(=O)c1n[nH]c2ccccc12`: 6.72%. `CC1(C)CC(=O)C=C(NCc2ccc(Cl)c(Cl)c2)C1`: the activation is 3.4%. As for `Nc1c(C(=O)C2CC2)sc2nc(-c3ccccc3)cc(C(F)(F)F)c12`, the figure is 30.1% (active); as for `COc1ccc(C2c3ccc(O)cc3Oc3ncn(Cc4ccccc4)c(=N)c32)cc1OC` (stereo not drawn), 2.66%. As for `CN1CCS/C1=C/C=C1/SC(=S)N(Cc2ccccc2)C1=O`, the activation is 2.39%. As to `O=c1c2ccccc2nc2n1CCCN2`, the activation is 17.2% (active). The same measure for `O=C(c1cc(-c2cccs2)nn1-c1ccccc1)N1CCN(S(=O)(=O)c2ccccc2)CC1`: 3.27%; for `O=S(=O)(c1ccc(F)cc1)N1CCN(CCOc2ccccc2)CC1`: 956% (active).

Turning to `COc1ccccc1-c1nnc(SCC(=O)Nc2ccc3[nH]c(=O)[nH]c3c2)n1N`, the activation is 6.5%.

As for `CCS(=O)(=O)N1Cc2ccccc2CC1C(=O)Nc1ccc(OC)cc1OC` (stereo not drawn), the activation was 6.84%. Take `Nc1ccc2cc3[nH]c4cc(N)ccc4c3nc2c1`: the activation was 13.7% (active). With `CCCCC1OC23CCCCC2C(C#N)(C(=N)O3)C1(C#N)C#N` (stereo not drawn), the activation is 10.2%.

`COc1ccc(-c2cc(C3CC3)nc(SCC(=O)c3cccs3)c2C#N)cc1`: the activation is 8.22%. For `NC(=S)Nc1c(Cl)cccc1Cl`, the activation is 1.18%. On to `CS(=O)(=O)Nc1ccc(C2=NN(C(=O)CCCC(=O)O)C(c3cccs3)C2)cc1` (stereo not drawn), for which the activation is 61.2% (active). With `COc1ccc(C(=O)N/N=C/c2sc3ccccc3c2O)cc1`, the activation is 14.3% (active). In the case of `O=C/C(=C\Nc1ccc(S(=O)(=O)CCO)cc1)c1nc2cc(Cl)ccc2o1`, the activation was 65% (active).

Turning to `Cc1cc(C)nc(SCCCNCc2ccc(Br)cc2)n1`, the activation was 9.74%.
